Shown are actives, neighbours in structure and some others; about 2.4% of the full set was active somewhere.
PP5 primary = PP5 (human) phosphatase inhibition | P53041 | purified PP5c, OMFP substrate fluorescence | inhibition, % at 6.7 µM | hit rate 0.18% among 320,000;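 active = inhibition above the campaign's mean inhibition across all tested compounds plus 3 SD, cut at about 9.5% in these data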;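 note: 0% = DMSO only and 100% = 100 µM cantharidin control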
Target sequence (P53041 whole entry, looked up): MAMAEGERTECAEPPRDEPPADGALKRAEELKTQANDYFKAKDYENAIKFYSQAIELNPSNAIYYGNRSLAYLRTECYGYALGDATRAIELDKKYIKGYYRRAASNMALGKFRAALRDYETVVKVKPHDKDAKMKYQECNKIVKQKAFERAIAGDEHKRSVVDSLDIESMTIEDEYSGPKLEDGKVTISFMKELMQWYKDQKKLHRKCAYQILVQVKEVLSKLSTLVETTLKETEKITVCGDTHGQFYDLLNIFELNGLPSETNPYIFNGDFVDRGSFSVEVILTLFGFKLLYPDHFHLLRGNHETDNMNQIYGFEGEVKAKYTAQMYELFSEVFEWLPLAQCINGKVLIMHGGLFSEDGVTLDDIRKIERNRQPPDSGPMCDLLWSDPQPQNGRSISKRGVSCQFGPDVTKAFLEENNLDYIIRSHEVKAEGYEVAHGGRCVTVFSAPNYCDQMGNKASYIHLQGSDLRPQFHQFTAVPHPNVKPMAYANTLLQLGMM
T cruzi repl = T. cruzi replication inhibition. T. cruzi beta-gal in NIH3T3, luminescence, 90 h. inhibition, % (concentration not given with the values). hit rate 1.4% among 300,000. AID 1885;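 active = mean inhibition across valid replicates above about 55%, limit read from the data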;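 note: signal also drops with host cell toxicity which is not excluded here; 0% = plate median of DMSO wells and 100% = zero luminescence signal; higher percent means less beta-gal luminescence so fewer parasites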
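System – NIH/3T3 host cells with β-galactosidase reporter T. cruzi · Doses – single 50 nL compound addition per well in DMSO · Reagent – 5000 T. cruzi trypomastigotes/well · Medium – Low-serum DMEM with 2% FBS · Timing – ≥90 h infection period, 3 h prior cell attachment · Evaluation – parasite load inhibition, % · Technique – GalScreen luminescence, 60 min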
JMJD2C inh = blocks human GASC-1 demethylase activity; AID 2099; Q9H3R0; hit rate 0.069% among 330,000; GST-JMJD2C(1-420) H3K9me3 demethylation, DELFIA europium; inhibition, % at 2.35 µM;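 active = more than half of a compound's replicate wells show inhibition beyond 50%, single wells judged on their own value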;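 note: signal counts dimethyl H3K9 product captured on neutravidin plate; 0% = median of DMSO wells and 100% = 0.3 times that DMSO median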
p-CIP stab down = p/CIP protein destabilization; Q05BA5; F442A p/CIP-EGFP cells, EGFP fluorescence, 16 h; decrease of EGFP signal, % at 10 µM; hit rate 0.01% among 290,000; AID 1984;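 active = EGFP signal decrease of at least 30% at 10 µM or well 3 SD below plate mean, unless failing retest; inactive = the rest, including hits failing retest or dose response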
H9c2 protect = modulators protecting cardiomyocytes from myocardial damage; H9c2 cardiomyocytes, H2O2 injury protection, ATPLite, 2 h; protection from H2O2 cell death, % at 20 µM; hit rate 0.63% among 360,000; AID 588492;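 active = compounds giving at least 50% protection of heart cells from peroxide-induced death in the single-dose screen, raw or plate-pattern-corrected value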;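 note: 0% = DMSO wells with peroxide and 100% = DMSO wells without peroxide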
Fh CTSL1 inh = counter-screen for PFM18AAP inhibitors: inhibitors of F. hepatica cathepsin L1. hit rate 0.49% among 300,000. inhibition, % at 5.96 µM. recombinant F. hepatica cathepsin L1, Z-Leu-Arg-MCA fluorescence;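 active = inhibition above the mean of all tested compounds plus 3 SD, set per screening campaign, cut at about 17% in these data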;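 note: 0% = plate median of test compound wells and 100% = 1 µM Z-Phe-Ala-diazomethylketone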
Active calls of the source: *.

Results for CC1(C(=O)O)CCC(C(=O)Nc2cccc(F)c2)C1(C)C (stereo not drawn) ?
PP5 primary: 1; T cruzi repl: -9; JMJD2C inh: -3; p-CIP stab down: -4; H9c2 protect: 4; Fh CTSL1 inh: 1

Results for S=C(NCCc1ccccc1)N1CCn2cccc2C1c1cccnc1 (stereo not drawn) ?
PP5 primary: 0; T cruzi repl: 68*; JMJD2C inh: -5; p-CIP stab down: 3; H9c2 protect: -13; Fh CTSL1 inh: -7

How did Cc1cccc(/C(N)=N/OC(=O)c2ccco2)c1 do in these assays?
PP5 primary: -1; T cruzi repl: -17; JMJD2C inh: -9; p-CIP stab down: -9; H9c2 protect: -21; Fh CTSL1 inh: -11

Results for Oc1ccc2ccccc2c1C=NC12CN3CCN(CN(C3)C1)C2 ?
PP5 primary: 6; T cruzi repl: -13; JMJD2C inh: 4; p-CIP stab down: -2; H9c2 protect: -10; Fh CTSL1 inh: 32*

Results for Cc1ccc2c(N)c(C(=O)N(c3ccccc3)c3ccccc3)sc2n1 ?
PP5 primary: 3; T cruzi repl: 67*; JMJD2C inh: 21; p-CIP stab down: 4; H9c2 protect: 10; Fh CTSL1 inh: 4

How did CSCCC(=O)Nc1cc(S(=O)(=O)N2CCOCC2)ccc1N1CCN(C)CC1 do in these assays?
PP5 primary: 1; T cruzi repl: 65*; JMJD2C inh: -1; p-CIP stab down: 7; H9c2 protect: 3; Fh CTSL1 inh: 17

Results for CC1CCCCN1C(=O)C(=O)c1cn(CC(=O)N2CCCCCC2)c2ccccc12 (stereo not drawn) ?
PP5 primary: 0; T cruzi repl: 64*; JMJD2C inh: -8; p-CIP stab down: 11; H9c2 protect: -5; Fh CTSL1 inh: 3

How did Cc1cc(Cl)ccc1OCCCC(=O)NC1CCN(C)CC1 do in these assays?
PP5 primary: -2; T cruzi repl: 71*; JMJD2C inh: -4; p-CIP stab down: -14; H9c2 protect: 4; Fh CTSL1 inh: -1

Results for COc1cccc(NC(=O)CSc2nnc3ccc(-c4ccncc4)nn23)c1 ?
T cruzi repl: 1; JMJD2C inh: 15; H9c2 protect: 17

How did Cc1cc(OCc2cc(C(=O)N(C)C3CCOC3)no2)cc(C)c1Cl (stereo not drawn) do in these assays?
PP5 primary: 1; T cruzi repl: 3; JMJD2C inh: -1; p-CIP stab down: -11; H9c2 protect: -4; Fh CTSL1 inh: 0

What do the screens show for `O=S(=O)(NCCCCNS(=O)(=O)c1c(F)cccc1F)c1ccc2c(c1)OCCO2`?
PP5 primary: 1; JMJD2C inh: 2; H9c2 protect: -1

How did O=C(c1cccs1)c1no[n+]([O-])c1C(=O)c1cccs1 do in these assays?
PP5 primary: -2; T cruzi repl: 62*; JMJD2C inh: 3; p-CIP stab down: -12; H9c2 protect: -30; Fh CTSL1 inh: 12

What do the screens show for `N=c1nc(-c2ccccc2)ccn1O`?
PP5 primary: -8; T cruzi repl: 8; JMJD2C inh: 53*; p-CIP stab down: 6; H9c2 protect: -8; Fh CTSL1 inh: 6

Results for CSCCNC(=O)C1(C)CCN1C(=O)c1sccc1C (stereo not drawn) ?
H9c2 protect: 10

What do the screens show for `Cc1ccc2[nH]c(CN3CCN(C)C(CCO)C3)c(C)c2c1` (stereo not drawn)?
PP5 primary: 2; T cruzi repl: 2; JMJD2C inh: 5; p-CIP stab down: 3; H9c2 protect: -4; Fh CTSL1 inh: -2

Results for COc1ccc(CCn2c(NN)nc3c2c(=O)[nH]c(=O)n3C)cc1 ?
PP5 primary: 1; T cruzi repl: -18; JMJD2C inh: -3; p-CIP stab down: -7; H9c2 protect: 9; Fh CTSL1 inh: 13

What do the screens show for `Cc1ccccc1Nc1nc(N)nc(-c2oc3ccccc3c2C)n1`?
PP5 primary: 3; T cruzi repl: 56*; JMJD2C inh: -3; p-CIP stab down: 2; H9c2 protect: 2; Fh CTSL1 inh: 3

What do the screens show for `O=C(NC1CC1)C1CC(=O)N(c2cccc(Cl)c2Cl)C1` (stereo not drawn)?
PP5 primary: 3; T cruzi repl: -3; JMJD2C inh: 6; p-CIP stab down: -5; H9c2 protect: 8; Fh CTSL1 inh: 1

How did COc1cnc(-c2ccccn2)nc1NC(C)C do in these assays?
PP5 primary: 1; T cruzi repl: 77*; JMJD2C inh: -18; p-CIP stab down: -3; H9c2 protect: 28; Fh CTSL1 inh: 3

How did C/C(=N\NC(=O)c1nnn(-c2nonc2N)c1CN1CCCCC1)c1ccccc1O do in these assays?
PP5 primary: 1; T cruzi repl: 0; JMJD2C inh: -8; p-CIP stab down: -18; H9c2 protect: 63*; Fh CTSL1 inh: -5

How did Cc1nn(CC(=O)NCCC2=CCCCC2)c(C)c1[N+](=O)[O-] do in these assays?
PP5 primary: -1; T cruzi repl: -8; JMJD2C inh: 7; H9c2 protect: -2; Fh CTSL1 inh: 0

Results for Cc1ccc(SCC(=O)N/N=C/c2ccco2)cc1 ?
PP5 primary: 1; T cruzi repl: -12; JMJD2C inh: 0; p-CIP stab down: -4; H9c2 protect: 9; Fh CTSL1 inh: 3

Results for Cc1ccc(C(=O)Nc2ccnc(-c3cccnc3)n2)cc1 ?
PP5 primary: 2; T cruzi repl: 1; JMJD2C inh: 7; p-CIP stab down: 4; H9c2 protect: 20; Fh CTSL1 inh: 3

Results for COc1ccc(C2=NNC(=O)C2(C)Br)cc1 (stereo not drawn) ?
H9c2 protect: 4

How did O=C(/C=C/c1ccoc1)c1ccccc1O do in these assays?
PP5 primary: 1; T cruzi repl: 8; JMJD2C inh: -23; p-CIP stab down: -9; H9c2 protect: -1; Fh CTSL1 inh: -2

Results for NC(=O)C(Cc1ccccc1)N1C(=O)c2ccccc2C1=O (stereo not drawn) ?
PP5 primary: 3; T cruzi repl: -16; JMJD2C inh: -11; p-CIP stab down: -1; H9c2 protect: -1; Fh CTSL1 inh: 19*

How did COc1ccc(-n2nc3c(N4CCC(C(=O)N5CCCCCC5)CC4)nnc(C)c3c2C)cc1 do in these assays?
PP5 primary: 1; T cruzi repl: 59*; JMJD2C inh: -3; p-CIP stab down: -4; H9c2 protect: 5; Fh CTSL1 inh: 28*

How did COc1ccc(C2CC(C)(c3ccc(OC)cc3OC)Nc3ccccc3N2)c(OC)c1 (stereo not drawn) do in these assays?
PP5 primary: 5; T cruzi repl: 73*; JMJD2C inh: 30; p-CIP stab down: -56; H9c2 protect: -7; Fh CTSL1 inh: 3

Source: PubChem
